One block for each compound: values may come before it.
Columns and labels:
[1] = test system: Brain; assay: Biodistribution in Kunming mouse brain at 1 uCi, iv after 2 mins by gamma counting; assay type: ADME, organism-based; conditions: in vivo
Outline: (§1)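 Female normal KunMing mice, about 20 g. [125I]-labelled tracer (1 μCi) in 100 μL saline injected into the tail vein. Mice killed at set times after injection; organs removed, weighed and counted in a gamma counter. %ID/g of wet tissue calculated against diluted aliquots of the injected dose.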

[2] = test system: Stomach; assay: Biodistribution in Kunming mouse stomach assessed per organ at 1 uCi, iv after 60 mins by gamma counting; assay type: ADME, organism-based; conditions: in vivo, 1 h
[3] = test system: Stomach; assay: Biodistribution in Kunming mouse stomach assessed per organ at 1 uCi, iv after 15 mins by gamma counting; assay type: ADME, organism-based; conditions: in vivo, 0.25 h; outline: as §1
[4] = test system: Heart; assay: Biodistribution in Kunming mouse heart at 1 uCi, iv after 30 mins by gamma counting; assay type: ADME, organism-based; conditions: in vivo, 0.5 h; outline: as §1
[5] = test system: Brain; assay: Biodistribution in Kunming mouse brain at 1 uCi, iv after 30 mins by gamma counting; assay type: ADME, organism-based; conditions: in vivo, 0.5 h; outline: as §1
[6] = test system: Lung; assay: Biodistribution in Kunming mouse lung at 1 uCi, iv after 120 mins by gamma counting; assay type: ADME, organism-based; conditions: in vivo, 2 h; outline: as §1
[7] = test system: Muscle tissue; assay: Biodistribution in Kunming mouse muscle at 1 uCi, iv after 15 mins by gamma counting; assay type: ADME, organism-based; conditions: in vivo, 0.25 h; outline: as §1
[8] = test system: Heart; assay: Biodistribution in Kunming mouse heart at 1 uCi, iv after 120 mins by gamma counting; assay type: ADME, organism-based; conditions: in vivo, 2 h; outline: as §1
[9] = Octanol-phosphate buffer partition coefficient, log D of the compound at pH 7.4; assay type: physicochemical
Outline: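 Radiotracer added to premixed n-octanol (3 g) and PBS (0.05 M, pH 7.4; 3 g), and partitioned between the two phases.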

[10] = test system: Blood; assay: Biodistribution in Kunming mouse blood at 1 uCi, iv after 30 mins by gamma counting; assay type: ADME, organism-based; conditions: in vivo, 0.5 h; outline: as §1
[11] = test system: Liver; assay: Biodistribution in Kunming mouse liver at 1 uCi, iv after 30 mins by gamma counting; assay type: ADME, organism-based; conditions: in vivo, 0.5 h; outline: as §1
[12] = test system: Stomach; assay: Biodistribution in Kunming mouse stomach assessed per organ at 1 uCi, iv after 30 mins by gamma counting; assay type: ADME, organism-based; conditions: in vivo, 0.5 h; outline: as §1
[13] = test system: Liver; assay: Biodistribution in Kunming mouse liver at 1 uCi, iv after 15 mins by gamma counting; assay type: ADME, organism-based; conditions: in vivo, 0.25 h; outline: as §1
[14] = test system: Kidney; assay: Biodistribution in Kunming mouse kidney at 1 uCi, iv after 60 mins by gamma counting; assay type: ADME, organism-based; conditions: in vivo, 1 h; outline: as §1
[15] = test system: Heart; assay: Biodistribution in Kunming mouse heart at 1 uCi, iv after 60 mins by gamma counting; assay type: ADME, organism-based; conditions: in vivo, 1 h; outline: as §1
[16] = test system: Muscle tissue; assay: Biodistribution in Kunming mouse muscle at 1 uCi, iv after 30 mins by gamma counting; assay type: ADME, organism-based; conditions: in vivo, 0.5 h; outline: as §1
[17] = test system: Stomach; assay: Biodistribution in Kunming mouse stomach assessed per organ at 1 uCi, iv after 2 mins by gamma counting; assay type: ADME, organism-based; conditions: in vivo; outline: as §1
[18] = test system: Heart; assay: Biodistribution in Kunming mouse heart at 1 uCi, iv after 2 mins by gamma counting; assay type: ADME, organism-based; conditions: in vivo; outline: as §1
[19] = test system: Spleen; assay: Biodistribution in Kunming mouse spleen at 1 uCi, iv after 30 mins by gamma counting; assay type: ADME, organism-based; conditions: in vivo, 0.5 h; outline: as §1
[20] = test system: Lung; assay: Biodistribution in Kunming mouse lung at 1 uCi, iv after 15 mins by gamma counting; assay type: ADME, organism-based; conditions: in vivo, 0.25 h; outline: as §1
[21] = test system: Blood; assay: Biodistribution in Kunming mouse blood at 1 uCi, iv after 60 mins by gamma counting; assay type: ADME, organism-based; conditions: in vivo, 1 h; outline: as §1
[22] = test system: Liver; assay: Biodistribution in Kunming mouse liver at 1 uCi, iv after 120 mins by gamma counting; assay type: ADME, organism-based; conditions: in vivo, 2 h; outline: as §1
[23] = test system: Blood; assay: Biodistribution in Kunming mouse blood at 1 uCi, iv after 15 mins by gamma counting; assay type: ADME, organism-based; conditions: in vivo, 0.25 h; outline: as §1
[24] = test system: Lung; assay: Biodistribution in Kunming mouse lung at 1 uCi, iv after 30 mins by gamma counting; assay type: ADME, organism-based; conditions: in vivo, 0.5 h; outline: as §1
[25] = test system: Spleen; assay: Biodistribution in Kunming mouse spleen at 1 uCi, iv after 60 mins by gamma counting; assay type: ADME, organism-based; conditions: in vivo, 1 h; outline: as §1
[26] = test system: Spleen; assay: Biodistribution in Kunming mouse spleen at 1 uCi, iv after 15 mins by gamma counting; assay type: ADME, organism-based; conditions: in vivo, 0.25 h; outline: as §1
[27] = test system: Blood; assay: Biodistribution in Kunming mouse blood at 1 uCi, iv after 120 mins by gamma counting; assay type: ADME, organism-based; conditions: in vivo, 2 h; outline: as §1
[28] = test system: Kidney; assay: Biodistribution in Kunming mouse kidney at 1 uCi, iv after 2 mins by gamma counting; assay type: ADME, organism-based; conditions: in vivo; outline: as §1
[29] = test system: Kidney; assay: Biodistribution in Kunming mouse kidney at 1 uCi, iv after 15 mins by gamma counting; assay type: ADME, organism-based; conditions: in vivo, 0.25 h; outline: as §1
[30] = test system: Lung; assay: Biodistribution in Kunming mouse lung at 1 uCi, iv after 2 mins by gamma counting; assay type: ADME, organism-based; conditions: in vivo; outline: as §1
[31] = test system: Kidney; assay: Biodistribution in Kunming mouse kidney at 1 uCi, iv after 30 mins by gamma counting; assay type: ADME, organism-based; conditions: in vivo, 0.5 h; outline: as §1
[32] = test system: Muscle tissue; assay: Biodistribution in Kunming mouse muscle at 1 uCi, iv after 60 mins by gamma counting; assay type: ADME, organism-based; conditions: in vivo, 1 h; outline: as §1
[33] = test system: Muscle tissue; assay: Biodistribution in Kunming mouse muscle at 1 uCi, iv after 2 mins by gamma counting; assay type: ADME, organism-based; conditions: in vivo; outline: as §1
[34] = test system: Stomach; assay: Biodistribution in Kunming mouse stomach assessed per organ at 1 uCi, iv after 120 mins by gamma counting; assay type: ADME, organism-based; conditions: in vivo, 2 h; outline: as §1
[35] = test system: Brain; assay: Biodistribution in Kunming mouse brain at 1 uCi, iv after 120 mins by gamma counting; assay type: ADME, organism-based; conditions: in vivo, 2 h; outline: as §1
[36] = test system: Brain; assay: Biodistribution in Kunming mouse brain at 1 uCi, iv after 15 mins by gamma counting; assay type: ADME, organism-based; conditions: in vivo, 0.25 h; outline: as §1
[37] = test system: Liver; assay: Biodistribution in Kunming mouse liver at 1 uCi, iv after 60 mins by gamma counting; assay type: ADME, organism-based; conditions: in vivo, 1 h; outline: as §1
[38] = test system: Kidney; assay: Biodistribution in Kunming mouse kidney at 1 uCi, iv after 120 mins by gamma counting; assay type: ADME, organism-based; conditions: in vivo, 2 h; outline: as §1
[39] = test system: Brain; assay: Biodistribution in Kunming mouse brain at 1 uCi, iv after 60 mins by gamma counting; assay type: ADME, organism-based; conditions: in vivo, 1 h; outline: as §1
[40] = test system: Heart; assay: Biodistribution in Kunming mouse heart at 1 uCi, iv after 15 mins by gamma counting; assay type: ADME, organism-based; conditions: in vivo, 0.25 h; outline: as §1
[41] = test system: Blood; assay: Biodistribution in Kunming mouse blood at 1 uCi, iv after 2 mins by gamma counting; assay type: ADME, organism-based; conditions: in vivo; outline: as §1
[42] = test system: Liver; assay: Biodistribution in Kunming mouse liver at 1 uCi, iv after 2 mins by gamma counting; assay type: ADME, organism-based; conditions: in vivo; outline: as §1
[43] = test system: Spleen; assay: Biodistribution in Kunming mouse spleen at 1 uCi, iv after 2 mins by gamma counting; assay type: ADME, organism-based; conditions: in vivo; outline: as §1
[44] = test system: Lung; assay: Biodistribution in Kunming mouse lung at 1 uCi, iv after 60 mins by gamma counting; assay type: ADME, organism-based; conditions: in vivo, 1 h; outline: as §1
[45] = test system: Spleen; assay: Biodistribution in Kunming mouse spleen at 1 uCi, iv after 120 mins by gamma counting; assay type: ADME, organism-based; conditions: in vivo, 2 h; outline: as §1
[46] = test system: Muscle tissue; assay: Biodistribution in Kunming mouse muscle at 1 uCi, iv after 120 mins by gamma counting; assay type: ADME, organism-based; conditions: in vivo, 2 h; outline: as §1

Drug uptake [1]: 0.5 % ID/g
Drug uptake [2]: 8.9 %ID
Drug uptake [3]: 2.6 %ID
Drug uptake [4]: 5.55 % ID/g
Drug uptake [5]: 0.39 % ID/g
Drug uptake [6]: 7.08 % ID/g
Drug uptake [7]: 2.23 % ID/g
Drug uptake [8]: 4.18 % ID/g
logD [9]: 3.07
Drug uptake [10]: 6.18 % ID/g
Drug uptake [11]: 26.91 % ID/g
Drug uptake [12]: 5.11 %ID
Drug uptake [13]: 46.86 % ID/g
Drug uptake [14]: 6.42 % ID/g
Drug uptake [15]: 5.33 % ID/g
Drug uptake [16]: 2.12 % ID/g
Drug uptake [17]: 0.39 %ID
Drug uptake [18]: 5.08 % ID/g
Drug uptake [19]: 9.4 % ID/g
Drug uptake [20]: 16.37 % ID/g
Drug uptake [21]: 6.7 % ID/g
Drug uptake [22]: 11 % ID/g
Drug uptake [23]: 7.99 % ID/g
Drug uptake [24]: 12.95 % ID/g
Drug uptake [25]: 6.38 % ID/g
Drug uptake [26]: 11.2 % ID/g
Drug uptake [27]: 6.85 % ID/g
Drug uptake [28]: 4.82 % ID/g
Drug uptake [29]: 6.61 % ID/g
Drug uptake [30]: 26.17 % ID/g
Drug uptake [31]: 5.92 % ID/g
Drug uptake [32]: 3.95 % ID/g
Drug uptake [33]: 1.61 % ID/g
Drug uptake [34]: 20.22 %ID
Drug uptake [35]: 0.59 % ID/g
Drug uptake [36]: 0.44 % ID/g
Drug uptake [37]: 15.74 % ID/g
Drug uptake [38]: 6.33 % ID/g
Drug uptake [39]: 0.5 % ID/g
Drug uptake [40]: 6.25 % ID/g
Drug uptake [41]: 11.21 % ID/g
Drug uptake [42]: 45.73 % ID/g
Drug uptake [43]: 9.14 % ID/g
Drug uptake [44]: 10.45 % ID/g
Drug uptake [45]: 7.21 % ID/g
Drug uptake [46]: 2.83 % ID/g
SMILES: COc1ccc(/C=C/c2ccc(-c3ccc([125I])s3)s2)cc1

Drug uptake [1]: 2.11 % ID/g
Drug uptake [2]: 4.28 %ID
Drug uptake [3]: 1.48 %ID
Drug uptake [4]: 3.35 % ID/g
Drug uptake [5]: 0.41 % ID/g
Drug uptake [6]: 6.29 % ID/g
Drug uptake [7]: 0.97 % ID/g
Drug uptake [8]: 3.39 % ID/g
logD [9]: 3.31
Drug uptake [10]: 1.16 % ID/g
Drug uptake [11]: 42.17 % ID/g
Drug uptake [12]: 3.25 %ID
Drug uptake [13]: 40.18 % ID/g
Drug uptake [14]: 4.91 % ID/g
Drug uptake [15]: 2.09 % ID/g
Drug uptake [16]: 1.25 % ID/g
Drug uptake [17]: 0.61 %ID
Drug uptake [18]: 5.53 % ID/g
Drug uptake [19]: 14.82 % ID/g
Drug uptake [20]: 18.99 % ID/g
Drug uptake [21]: 1.29 % ID/g
Drug uptake [22]: 45.74 % ID/g
Drug uptake [23]: 1.38 % ID/g
Drug uptake [24]: 15.69 % ID/g
Drug uptake [25]: 14.58 % ID/g
Drug uptake [26]: 12.61 % ID/g
Drug uptake [27]: 1.76 % ID/g
Drug uptake [28]: 4.69 % ID/g
Drug uptake [29]: 4.37 % ID/g
Drug uptake [30]: 20.89 % ID/g
Drug uptake [31]: 4.56 % ID/g
Drug uptake [32]: 0.93 % ID/g
Drug uptake [33]: 0.85 % ID/g
Drug uptake [34]: 3.36 %ID
Drug uptake [35]: 0.55 % ID/g
Drug uptake [36]: 0.42 % ID/g
Drug uptake [37]: 47.7 % ID/g
Drug uptake [38]: 6.35 % ID/g
Drug uptake [39]: 0.47 % ID/g
Drug uptake [40]: 3.37 % ID/g
Drug uptake [41]: 12.1 % ID/g
Drug uptake [42]: 47.12 % ID/g
Drug uptake [43]: 11.46 % ID/g
Drug uptake [44]: 12.99 % ID/g
Drug uptake [45]: 21.98 % ID/g
Drug uptake [46]: 0.76 % ID/g
SMILES: [125I]c1ccc(/C=C/c2ccc(-c3cccs3)s2)cc1
